Active and inactive are the calls of the source. No cut-off for these calls is given here.
Experiments:
[1] = molecular target: Hypoxia inducible factors; HIF-1-alpha, HIF-2-alpha (Homo sapiens, UniProt Q16665+Q99814); test: Inhibition of HIF1 signaling in human U251 cells expressing VEGF by VEGF promoter-driven PLAP reporter gene assay; type: cell-based; details: u-251
How it was run: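 U251/VEGF-PLAP reporter cells seeded at 4.0 × 10⁴ cells/well and incubated overnight before compounds were added. Compounds were dissolved in DMSO and diluted in culture medium, final DMSO ≤0.2% (v/v). Cells grown in DMEM with 10% FBS at 37 °C, 5% CO₂, under 21% O₂ (normoxia) or 2% O₂ (hypoxia).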

Mus musculus [2] = test: Suppression of HIF1alpha protein expression in BALB/cA mouse xenografted with human U251 cells at 50 to 100 mg/kg, po after 24 hrs by ELISA; type: functional, organism-based; details: U-251
How it was run: (§1)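 Female BALB/cA nu/nu mice bearing subcutaneous untransfected U251 tumors (~300 mm³) got a single oral dose at 10 mL/kg in DMSO/Tween-80 (35:65) diluted 5-fold with saline. Tumors harvested 24 h later, frozen in liquid nitrogen and fragmented, then lysed in Tris pH 7.5/NaCl/Triton X-100 buffer and centrifuged. HIF-1α measured by ELISA, normalized to BCA total protein, expressed as % of vehicle control. Mean of three animals.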

Mus musculus [3] = test: Suppression of HIF1alpha mRNA expression in BALB/cA mouse xenografted with human U251 cells at 50 to 100 mg/kg, po after 24 hrs; type: functional, organism-based; details: U-251
U-251 [4] = test: Antitumor activity against human U251 cells xenografted in BALB/cA mouse assessed as delay in tumor growth at 12.5 to 100 mg/kg, po dosed daily for 11 days; type: functional, organism-based
How it was run: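 Untransfected U251 cells injected subcutaneously into flank or hind leg of female BALB/cA nu/nu mice and grown to about 300 mm³. Mice stratified into groups of 5 with similar mean tumor volume. Dosed orally at 10 mL/kg once daily for 11 days. Vehicle was DMSO/Tween-80 (35:65) diluted 5-fold with saline just before dosing. Tumor volume (length × diameter²/2) measured twice weekly and expressed relative to pretreatment size.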

Mus musculus [5] = test: Toxicity in BALB/cA mouse xenografted with human U251 cells assessed as reduction in body weight at 12.5 to 100 mg/kg, po dosed daily for 11 days; type: organism-based, U-251; design: dose 12.5-100 mg/kg, route oral; details: in vivo, 264 h
How it was run: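 Female BALB/cA nu/nu mice carried subcutaneous untransfected U251 tumors of about 300 mm³, 5 per group. Given oral doses at 10 mL/kg once daily for 11 days in DMSO/Tween-80 (35:65) diluted 5-fold in saline. Body weight was followed alongside tumor volume.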

Mus musculus [6] = test: Suppression of HIF1alpha protein expression in BALB/cA mouse xenografted with human U251 cells at 12.5 mg/kg, po after 3 hrs by ELISA; type: functional, organism-based; design: dose 12.5 mg/kg; details: U-251
How it was run: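 Single oral dose given to female nude BALB/cA mice with subcutaneous U251 xenografts. Tumors collected at 3, 12, 16 and 24 h after dosing. HIF-1α in total tumor extracts measured by ELISA and normalized to total protein. Mean ± SD reported.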

Mus musculus [7] = test: Toxicity in BALB/cA mouse xenografted with human U251 cells assessed as mouse survival at 50 mg/kg/day, po; type: organism-based, U-251; design: route oral; details: in vivo
How it was run: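 Survival model: untransfected U251 cells implanted intracranially in athymic mice. Oral dosing once daily for about 50 days. Dose formulated in DMSO/Tween-80 (35:65) and diluted 5-fold with saline immediately before administration.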

U-251 [8] = test: Suppression of hypoxia-induced HIF1alpha protein expression in human U251 cells at 0.0001 to 1 uM incubated for 6 hrs in presence of 25 uM proteasome inhibitor MG132 by ELISA method; type: functional, cell-based
How it was run: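 Untransfected U251 cells (4 × 10⁴/well) were incubated with graded compound concentrations for 6 h under 21% O₂, 2% O₂, or 2% O₂ with 25 µM MG132. Lysates were diluted fivefold in PBS/1% BSA and HIF-1α measured by ELISA. Mean of two wells.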

U-251 [9] = test: Suppression of hypoxia-induced HIF1alpha protein expression in human U251 cells at 0.0001 to 1 uM incubated for 6 hrs by ELISA method; type: functional, cell-based
How it was run: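 Untransfected U251 cells at 4 × 10⁴ cells/well were exposed to compound for 6 h under hypoxia (2% O₂), with normoxia (21% O₂) as comparison. Cells were lysed in Tris/NaCl/Triton buffer, lysate diluted fivefold in PBS with 1% BSA, and HIF-1α quantified by ELISA. Mean of two wells.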

U-251 [10] = test: Suppression of deferoxamine-induced HIF1alpha protein expression in human U251 cells at 0.0001 to 1 uM incubated for 6 hrs by ELISA method; type: functional, cell-based
How it was run: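 Untransfected U251 cells at 4 × 10⁴ cells/well were treated for 6 h with a range of compound concentrations. Conditions were 21% O₂, 2% O₂, or 21% O₂ plus 100 µM deferoxamine. Cells were lysed, lysate diluted fivefold in PBS/1% BSA, and HIF-1α measured by total HIF-1α ELISA. Mean of two wells.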

U-251 [11] = test: Suppression of HIF1alpha mRNA expression in human U251 cells; type: functional, cell-based
Mus musculus [12] = test: Suppression of HIF1alpha protein expression in BALB/cA mouse xenografted with human U251 cells at 6.25 to 12.5 mg/kg, po after 24 hrs by ELISA; type: functional, organism-based; details: U-251; how it was run: as §1
Mus musculus [13] = test: Toxicity in BALB/cA mouse xenografted with human U251 cells assessed as reduction in body weight at 12.5 mg/kg, po after 24 hrs; type: organism-based, U-251; design: dose 12.5 mg/kg, route oral; scale not given: the % may be the effect or the level left; details: in vivo
How it was run: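 Nude female BALB/cA mice bearing subcutaneous U251 tumors received one oral dose (10 mL/kg; DMSO/Tween-80 35:65 diluted 5-fold with saline). Body weight was compared with vehicle controls 24 h after dosing.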

SMILES	IC50 [1]	further results
O=C(Nc1ccc(I)cc1)c1ccc(CN2CCOCC2)cc1	560 nM	–
O=C(Nc1ccc(C(F)(F)F)cc1)c1ccc(CC2CCN(Cc3ccncc3)CC2)cc1	110 nM	–
Ic1ccc(NCc2ccc(CN3CCOCC3)cc2)cc1	2500 nM	–
O=C(Nc1ccc(C(F)(F)F)cc1)c1ccc(CN2CCOCC2)nc1	4500 nM	–
O=C(Nc1ccc(C(F)(F)F)cn1)c1ccc(CN2CCOCC2)cc1	4000 nM	–
O=C(Nc1ccccc1I)c1ccc(CN2CCOCC2)cc1	> 20000 nM	–
O=C(Nc1cccc(I)c1)c1ccc(CN2CCOCC2)cc1	2200 nM	–
Nc1ncccc1C(=O)N1CCN(Cc2ccc(C(=O)Nc3ccc(C#Cc4ccccc4)cc3)cc2)CC1	21 nM	inhibition (Mus musculus [2]): Active; inhibition (Mus musculus [3]): inactive; TGI (U-251 [4]): Active; Activity (Mus musculus [5]): Non-toxic; inhibition (Mus musculus [6]): Active; Survival (Mus musculus [7]): 50 days
O=C(Nc1ccc(C(F)(F)F)cc1)c1ccc(CN2CCN(Cc3ccccc3)CC2)cc1	13 nM	–
O=C(Nc1ccc(C#CC2CCCCC2)cc1)c1ccc(CN2CCN(Cc3cccnc3)CC2)cc1	3.1 nM	–
C[C@H]1CN(Cc2ccc(C(=O)Nc3ccc(C(F)(F)F)cc3)cc2)CCN1Cc1cccnc1	35 nM	–
O=C(Nc1ccc(C#CC2(O)CCCCC2)cc1)c1ccc(CN2CCN(Cc3cccnc3)CC2)cc1	> 200 nM	–
O=C(Nc1ccc(C(F)(F)F)cc1)c1ccccc1CN1CCOCC1	> 10000 nM	–
CN(C(=O)c1ccc(CN2CCOCC2)cc1)c1ccc(I)cc1.Cl	2200 nM	–
COc1ccc(NC(=O)c2ccc(CN3CCOCC3)cc2)cc1	13900 nM	–
O=C(Nc1ccccc1)c1ccc(CN2CCOCC2)cc1	5400 nM	–
COCCOCc1ccc(CN2CCN(Cc3ccc(C(=O)Nc4ccc(C#CC56CC7CC(CC(C7)C5)C6)cc4)cc3)[C@@H](C)C2)cn1	0.47 nM	inhibition (Mus musculus [12]): Active; Activity (Mus musculus [13]): 92%
C[C@H]1CN(Cc2cccnc2)CCN1Cc1ccc(C(=O)Nc2ccc(C(F)(F)F)cc2)cc1	3.3 nM	–
FC(F)(F)c1ccc(/C=C/c2ccc(CN3CCOCC3)cc2)cc1	880 nM	–

Continued, in another order:

IC50 [1]	SMILES	further results
7.9 nM	O=C(Nc1ccc(C(F)(F)F)cc1)c1ccc(CN2CCN(Cc3ccncc3)CC2)cc1	–
230 nM	O=C(Nc1ccc(C(F)(F)F)cc1)c1ccc(CN2CCOCC2)cn1	–
2.6 nM	C[C@H]1CN(Cc2cccnc2)CCN1Cc1ccc(C(=O)Nc2ccc(C#CC34CC5CC(CC(C5)C3)C4)cc2)cc1	–
1600 nM	O=C(Nc1ccc(C(F)(F)F)cc1)c1ccc(CN2CCOCC2)s1	–
120 nM	CN(CCN(C)Cc1cccnc1)Cc1ccc(C(=O)Nc2ccc(C(F)(F)F)cc2)cc1	–
14 nM	O=C(Nc1ccc(C(F)(F)F)cc1)c1ccc(CN2CCN(Cc3cccnc3)CC2)cc1	–
5.8 nM	Nc1ncccc1C(=O)N1CCN(Cc2ccc(C(=O)Nc3ccc(C#CC45CC6CC(CC(C6)C4)C5)cc3)cc2)CC1	–
7.9 nM	O=C(Nc1ccc(C#Cc2ccccc2)cc1)c1ccc(CN2CCN(Cc3cccnc3)CC2)cc1	inhibition (U-251 [8]): inactive; inhibition (Mus musculus [2]): Active; inhibition (Mus musculus [3]): inactive; inhibition (U-251 [9]): Active; inhibition (U-251 [10]): inactive; inhibition (U-251 [11]): inactive
2500 nM	O=C(Nc1ccc(CN2CCOCC2)cc1)c1ccc(I)cc1	–
0.97 nM	O=C(Nc1ccc(C#CC23CC4CC(CC(C4)C2)C3)cc1)c1ccc(CN2CCN(Cc3cccnc3)CC2)cc1	–
280 nM	O=C(Nc1ccc(C(F)(F)F)cc1)c1ccc(CN2CCOCC2)cc1	–
> 10000 nM	O=C(Nc1ccc(C(F)(F)F)cc1)c1cccc(CN2CCOCC2)c1	–
1.1 nM	COCc1ccc(CN2CCN(Cc3ccc(C(=O)Nc4ccc(C#CC56CC7CC(CC(C7)C5)C6)cc4)cc3)[C@@H](C)C2)cn1	–
34 nM	O=C(Nc1ccc(C#Cc2cccnc2)cc1)c1ccc(CN2CCN(Cc3cccnc3)CC2)cc1	–
13 nM	C[C@@H]1CN(Cc2cccnc2)CCN1Cc1ccc(C(=O)Nc2ccc(C(F)(F)F)cc2)cc1	–
30 nM	C[C@@H]1CN(Cc2ccc(C(=O)Nc3ccc(C(F)(F)F)cc3)cc2)CCN1Cc1cccnc1	–
